Tested on: U2OS
Assay: Multiplex assay against U2OS
Type: toxicity, cell-based
Settings: human
In short: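 Per cents of healthy-nucleus cells form the tubulin, mitochondrial-mass and membrane-permeability phenotype values. Live cells were stained at seeding with Hoechst33342, BioTracker Green Microtubule Cytoskeleton Dye, MitoTracker Red and Annexin V Alexa Fluor 680. After compound addition they were imaged on a CQ1 microscope at 37°C and 5% CO2, and CellPathfinder machine-learning gating split them into Hoechst high-intensity objects or normal cells, normal cells into healthy, pyknosed or fragmented nuclei, and pyknosed cells into mitotic or apoptotic.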

[1] = 12 h, 1 µM, compound concentration 1 uM, replicate 1
[2] = 12 h, 1 µM, compound concentration 1 uM, replicate 2
[3] = 12 h, 10 µM, compound concentration 10 uM, replicate 1
[4] = 12 h, 10 µM, compound concentration 10 uM, replicate 2
[5] = 24 h, 1 µM, compound concentration 1 uM, replicate 1
[6] = 24 h, 1 µM, compound concentration 1 uM, replicate 2
[7] = 24 h, 10 µM, compound concentration 10 uM, replicate 1
[8] = 24 h, 10 µM, compound concentration 10 uM, replicate 2
[9] = 48 h, 1 µM, compound concentration 1 uM, replicate 1
[10] = 48 h, 1 µM, compound concentration 1 uM, replicate 2
[11] = 48 h, 10 µM, compound concentration 10 uM, replicate 1
[12] = 48 h, 10 µM, compound concentration 10 uM, replicate 2

Nc1nc(CC(=O)Nc2ccc(CCNC[C@H](O)c3ccccc3)cc2)cs1 [MIRABEGRON]
Population Apoptotic (%) [1]: 86% | Population Fragmented Nuclei (%) [1]: 24% | Population Healthy Nuclei (%) [1]: 62% | Population Hoechst High Intensity Objects (%) [1]: 1% | Population Membrane Permeable-Phenotype (%) [1]: 6% | Population Mitochondria Different-Phenotype (%) [1]: 3% | Population Mitotic Cells (%) [1]: 13% | Population Normal (%) [1]: 98% | Population Pyknosed Nuclei (%) [1]: 12% | Population Tubulin-Different-Phenotype (%) [1]: 4% | Total Cell Count [1]: 240 | Population Apoptotic (%) [2]: 100% | Population Fragmented Nuclei (%) [2]: 13% | Population Healthy Nuclei (%) [2]: 74% | Population Hoechst High Intensity Objects (%) [2]: 0% | Population Membrane Permeable-Phenotype (%) [2]: 5% | Population Mitochondria Different-Phenotype (%) [2]: 2% | Population Mitotic Cells (%) [2]: 0% | Population Normal (%) [2]: 99% | Population Tubulin-Different-Phenotype (%) [2]: 5% | Total Cell Count [2]: 107 | Population Apoptotic (%) [3]: 86% | Population Fragmented Nuclei (%) [3]: 18% | Population Healthy Nuclei (%) [3]: 70% | Population Hoechst High Intensity Objects (%) [3]: 1% | Population Membrane Permeable-Phenotype (%) [3]: 6% | Population Mitochondria Different-Phenotype (%) [3]: 2% | Population Mitotic Cells (%) [3]: 13% | Population Normal (%) [3]: 98% | Population Pyknosed Nuclei (%) [3]: 11% | Population Tubulin-Different-Phenotype (%) [3]: 4% | Total Cell Count [3]: 319 | Population Apoptotic (%) [4]: 66% | Population Fragmented Nuclei (%) [4]: 21% | Population Healthy Nuclei (%) [4]: 71% | Population Hoechst High Intensity Objects (%) [4]: 0% | Population Membrane Permeable-Phenotype (%) [4]: 7% | Population Mitochondria Different-Phenotype (%) [4]: 3% | Population Mitotic Cells (%) [4]: 33% | Population Normal (%) [4]: 99% | Population Pyknosed Nuclei (%) [4]: 6% | Population Tubulin-Different-Phenotype (%) [4]: 1% | Total Cell Count [4]: 136 | Population Apoptotic (%) [5]: 82% | Population Fragmented Nuclei (%) [5]: 21% | Population Healthy Nuclei (%) [5]: 70% | Population Hoechst High Intensity Objects (%) [5]: 2% | Population Membrane Permeable-Phenotype (%) [5]: 4% | Population Mitochondria Different-Phenotype (%) [5]: 2% | Population Mitotic Cells (%) [5]: 17% | Population Normal (%) [5]: 97% | Population Pyknosed Nuclei (%) [5]: 8% | Population Tubulin-Different-Phenotype (%) [5]: 3% | Total Cell Count [5]: 289 | Population Apoptotic (%) [6]: 58% | Population Fragmented Nuclei (%) [6]: 11% | Population Healthy Nuclei (%) [6]: 79% | Population Hoechst High Intensity Objects (%) [6]: 0% | Population Membrane Permeable-Phenotype (%) [6]: 9% | Population Mitochondria Different-Phenotype (%) [6]: 3% | Population Mitotic Cells (%) [6]: 41% | Population Normal (%) [6]: 99% | Population Pyknosed Nuclei (%) [6]: 9% | Population Tubulin-Different-Phenotype (%) [6]: 7% | Total Cell Count [6]: 125 | Population Apoptotic (%) [7]: 86% | Population Fragmented Nuclei (%) [7]: 17% | Population Healthy Nuclei (%) [7]: 75% | Population Hoechst High Intensity Objects (%) [7]: 1% | Population Membrane Permeable-Phenotype (%) [7]: 5% | Population Mitochondria Different-Phenotype (%) [7]: 3% | Population Mitotic Cells (%) [7]: 13% | Population Normal (%) [7]: 98% | Population Pyknosed Nuclei (%) [7]: 7% | Population Tubulin-Different-Phenotype (%) [7]: 3% | Total Cell Count [7]: 405 | Population Apoptotic (%) [8]: 76% | Population Fragmented Nuclei (%) [8]: 20% | Population Healthy Nuclei (%) [8]: 71% | Population Membrane Permeable-Phenotype (%) [8]: 9% | Population Mitochondria Different-Phenotype (%) [8]: 5% | Population Mitotic Cells (%) [8]: 23% | Population Tubulin-Different-Phenotype (%) [8]: 4% | Total Cell Count [8]: 167 | Population Apoptotic (%) [9]: 84% | Population Fragmented Nuclei (%) [9]: 17% | Population Healthy Nuclei (%) [9]: 72% | Population Hoechst High Intensity Objects (%) [9]: 2% | Population Membrane Permeable-Phenotype (%) [9]: 4% | Population Mitochondria Different-Phenotype (%) [9]: 3% | Population Mitotic Cells (%) [9]: 15% | Population Normal (%) [9]: 97% | Population Pyknosed Nuclei (%) [9]: 9% | Population Tubulin-Different-Phenotype (%) [9]: 3% | Total Cell Count [9]: 394 | Population Apoptotic (%) [10]: 78% | Population Fragmented Nuclei (%) [10]: 12% | Population Healthy Nuclei (%) [10]: 74% | Population Membrane Permeable-Phenotype (%) [10]: 8% | Population Mitotic Cells (%) [10]: 21% | Population Pyknosed Nuclei (%) [10]: 13% | Population Tubulin-Different-Phenotype (%) [10]: 7% | Total Cell Count [10]: 179 | Population Apoptotic (%) [11]: 87% | Population Fragmented Nuclei (%) [11]: 14% | Population Healthy Nuclei (%) [11]: 74% | Population Hoechst High Intensity Objects (%) [11]: 2% | Population Membrane Permeable-Phenotype (%) [11]: 5% | Population Mitochondria Different-Phenotype (%) [11]: 2% | Population Mitotic Cells (%) [11]: 12% | Population Normal (%) [11]: 97% | Population Pyknosed Nuclei (%) [11]: 10% | Population Tubulin-Different-Phenotype (%) [11]: 2% | Total Cell Count [11]: 534 | Population Apoptotic (%) [12]: 70% | Population Healthy Nuclei (%) [12]: 78% | Population Membrane Permeable-Phenotype (%) [12]: 3% | Population Mitochondria Different-Phenotype (%) [12]: 3% | Population Mitotic Cells (%) [12]: 29% | Population Pyknosed Nuclei (%) [12]: 7% | Population Tubulin-Different-Phenotype (%) [12]: 1% | Total Cell Count [12]: 232
